Source: ChEMBL document CHEMBL1155825, “Potent and selective antiplasmodial activity of the cyanobacterial alkaloid nostocarboline and its dimers” (Bioorg Med Chem Lett, 2008)

Legend:
[1] = system: Trypanosoma brucei rhodesiense; experiment: Antiparasitic activity against Trypanosoma brucei rhodesiense STIB900; assay type: functional, organism-based
[2] = system: Trypanosoma cruzi; experiment: Antiparasitic activity against Trypanosoma cruzi Tulahuen C2C4; assay type: functional, organism-based
[3] = system: Leishmania donovani; experiment: Antiparasitic activity against Leishmania donovani […]; assay type: functional, organism-based
Method in brief: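 Leishmania donovani MHOM-ET-67/L82 tested as axenic amastigotes; IC50 determined.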

[4] = system: Plasmodium falciparum; experiment: Antiparasitic activity against Plasmodium falciparum K1; assay type: functional, organism-based
[5] = system: L6; experiment: Cytotoxicity against rat L6 cells; assay type: cell-based
Method in brief: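 Cytotoxicity was measured on rat skeletal myoblast L6 cells, with the IC50 as read-out.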

[6] = Selectivity index, ratio of IC50 for rat L6 cells to IC50 for Plasmodium falciparum K1; assay type: toxicity, cell-based; conditions: rat L6 cells (cytotoxicity) versus Plasmodium falciparum K1, read-out: Ratio IC50

IC50 [1]	IC50 [2]	IC50 [3]	IC50 [4]	SMILES	IC50 [5]	selectivity ratio [6]
6.4 µM	10.6 µM	34.7 µM	0.738 µM	Clc1ccc2[nH]c3c[n+](CC#CC[n+]4ccc5c(c4)[nH]c4ccc(Cl)cc45)ccc3c2c1	28.5 µM	39
1.2 µM	36.2 µM	6.6 µM	0.02 µM	Clc1ccc2[nH]c3c[n+](CCCCCC[n+]4ccc5c(c4)[nH]c4ccc(Cl)cc45)ccc3c2c1	36.2 µM	1810
1.2 µM	10 µM	0.6 µM	0.023 µM	Clc1ccc2[nH]c3c[n+](CCCCCCCCCCCC[n+]4ccc5c(c4)[nH]c4ccc(Cl)cc45)ccc3c2c1	4.3 µM	186
1.2 µM	51.1 µM	8.6 µM	0.018 µM	Clc1ccc2[nH]c3c[n+](CCOCC[n+]4ccc5c(c4)[nH]c4ccc(Cl)cc45)ccc3c2c1	47.9 µM	2620
1 µM	> 51.7 µM	19.9 µM	0.223 µM	Clc1ccc2[nH]c3c[n+](Cc4ccc(C[n+]5ccc6c(c5)[nH]c5ccc(Cl)cc56)cc4)ccc3c2c1	17.4 µM	78
0.9 µM	31.4 µM	2.3 µM	0.018 µM	Clc1ccc2[nH]c3c[n+](CCCCCCCC[n+]4ccc5c(c4)[nH]c4ccc(Cl)cc45)ccc3c2c1	7.5 µM	423
1.1 µM	36.6 µM	0.9 µM	0.014 µM	Clc1ccc2[nH]c3c[n+](CCCCCCCCCC[n+]4ccc5c(c4)[nH]c4ccc(Cl)cc45)ccc3c2c1	8.2 µM	575
92.5 µM	> 44.6 µM	61.6 µM	> 7.4 µM	O=C(O)c1cn(C2CC2)c2cc(N3CCN(Cc4ccc(C[n+]5ccc6c(c5)[nH]c5ccc(Cl)cc56)cc4)CC3)c(F)cc2c1=O	121 µM	
1.2 µM	5.9 µM	0.2 µM	0.121 µM	Clc1ccc2[nH]c3c[n+](Cc4cccc(C[n+]5ccc6c(c5)[nH]c5ccc(Cl)cc56)c4)ccc3c2c1	3.8 µM	32
2.5 µM	> 45.7 µM	68.4 µM	0.056 µM	Clc1ccc2[nH]c3c[n+](Cc4ccc(-c5ccc(C[n+]6ccc7c(c6)[nH]c6ccc(Cl)cc67)cc5)cc4)ccc3c2c1	23 µM	408
1.1 µM	> 56.6 µM	9.6 µM	0.113 µM	Clc1ccc2[nH]c3c[n+](C/C=C\C[n+]4ccc5c(c4)[nH]c4ccc(Cl)cc45)ccc3c2c1	61.1 µM	540

SMILES	IC50 [1]	IC50 [2]	IC50 [3]	IC50 [4]	IC50 [5]	selectivity ratio [6]
C[n+]1ccc2c(c1)[nH]c1ccc(Cl)cc12 [NOSTOCARBOLINE]	70.5 µM	> 87.1 µM	34.3 µM	0.194 µM	121 µM	622
